LMPTP inh = blocks human LMPTP phosphatase; 360,000 compounds, 0.22% hits; inhibition, % at 20 µM; AID 651560; recombinant LMPTP-A, OMFP fluorogenic substrate, fluorescence intensity;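 active = compounds that cut the enzyme signal by at least half of the control window in the single-dose screen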;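 note: plate controls were DMSO wells with enzyme plus substrate for no effect and substrate without enzyme for full effect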
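Test system: LMPTP-A phosphatase enzyme. Amount: LMPTP-A at 0.625 nM final in the reaction. Reagent: OMFP substrate, 400 µM final. Times: 50 min at room temperature. Signal: endpoint fluorescence intensity from OMFP dephosphorylation. Read-out basis: % inhibition. Benchmarks: no-enzyme and uninhibited controls.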
Scp-1 inhibitor = Scp-1 (human) phosphatase inhibition. AID 493091. Recombinant Scp1, phosphopeptide, malachite green phosphate absorbance. Q9GZU7. 340,000 compounds, 0.88% hits. inhibition, % at 20 µM;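 active = inhibition above about 50% at 20 µM, limit read from the data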;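 note: plate controls were DMSO wells with enzyme for no effect and wells lacking enzyme for full effect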
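Incubation: 45 min enzyme reaction at room temperature / System: truncated SCP-1 phosphatase (76-261aa) / Reagent: Phospho 17-mer peptide substrate / Buffer or medium: Acidic Tris acetate buffer with magnesium and detergent / Signal: absorbance at 630 nm / Doses: one concentration, 20 µM, with 1.0% DMSO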
STEP inh = inhibitors of human striatal-enriched phosphatase STEP; 360,000 compounds, 0.25% hits; P54829; recombinant STEP, OMFP fluorogenic substrate, fluorescence; inhibition, % at 20 µM; AID 588621;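 active = inhibition at 20 µM, scaled per plate between control wells, above about 37%, limit read from the data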;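 note: 0% = DMSO with enzyme and substrate and 100% = substrate only without enzyme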
Target sequence (P54829 whole entry, looked up): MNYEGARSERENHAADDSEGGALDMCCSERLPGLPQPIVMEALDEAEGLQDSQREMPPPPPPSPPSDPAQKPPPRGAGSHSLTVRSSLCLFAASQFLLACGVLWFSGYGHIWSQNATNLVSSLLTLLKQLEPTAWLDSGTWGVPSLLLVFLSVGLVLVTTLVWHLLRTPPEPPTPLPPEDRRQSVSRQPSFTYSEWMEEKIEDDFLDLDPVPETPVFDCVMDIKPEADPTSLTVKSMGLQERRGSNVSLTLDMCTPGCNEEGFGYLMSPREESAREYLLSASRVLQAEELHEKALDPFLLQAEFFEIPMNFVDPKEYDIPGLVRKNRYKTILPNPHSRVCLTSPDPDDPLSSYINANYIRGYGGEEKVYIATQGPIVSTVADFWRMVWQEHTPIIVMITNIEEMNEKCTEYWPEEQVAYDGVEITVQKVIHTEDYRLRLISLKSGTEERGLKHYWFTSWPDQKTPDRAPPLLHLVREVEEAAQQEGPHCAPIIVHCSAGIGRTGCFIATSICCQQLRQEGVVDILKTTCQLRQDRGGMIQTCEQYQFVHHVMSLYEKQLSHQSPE
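material = STEP tyrosine phosphatase | reagent = fluorogenic phosphatase substrate OMFP at 25 µM final | doses = single compound dose of 20 µM, 1% DMSO final | schedule = 20 min reaction, room temperature, in the dark | measured by = fluorescence, 480/540 nm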
Rpn11 block = inhibitors of human proteasome Rpn11. 360,000 compounds, 0.59% hits. inhibition, % at 20 µM. AID 588493. human 26S proteasome, Ub4-pepOG fluorescence polarization; 20S core pre-blocked with epoxomicin;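 active = inhibition at 20 µM, scaled to each plate's controls, above about 33%, limit read from the data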
DNMT1 inh = inhibitors of human DNMT1; AID 588458; DNMT1 molecular beacon, Hinp1I cleavage, fluorescence; 360,000 compounds, 0.83% hits; inhibition (reported as % activation of signal), % at 10 µM; P26358; in the data active = inhibition above about 50%
Scp1 confirm = Scp-1 (human) inhibition, single-dose confirmed; inhibition, % at 20 µM; shares compounds with Scp-1 inhibitor; recombinant SCP-1 catalytic domain, phosphate release, malachite green absorbance; 2,500 compounds, 61% hits;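 note: plate controls were DMSO with enzyme for no effect and buffer wells lacking enzyme for full effect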
MG interference = interferes with malachite green readout, flagging false Scp-1 hits; AID 540313; apparent inhibition (interference), % at 20 µM; 2,500 tested, under 10 active; shares compounds with Scp-1 inhibitor; Colorimetric interference counterscreen, malachite green absorbance 630 nm;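 note: compounds added after enzyme reaction finished so only phosphate colour detection is probed; plate controls were DMSO wells with completed Scp-1 reaction for no effect and substrate wells lacking enzyme for full effect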
Scp-1 Tm shift = validation of human Scp-1 inhibitors by thermal shift binding; shares compounds with Scp-1 inhibitor; Recombinant SCP1, Sypro Orange thermal shift Tm; thermal shift relative to vanadate control, % at 40 µM; 1,500 compounds, 25% hits; AID 540329;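 active = substances whose mean melting-temperature shift, as a percentage of the reference inhibitor's shift, reaches about 5.3%, limit read from the data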;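 note: 0% = Tm of DMSO wells and 100% = Tm with sodium orthovanadate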
Active calls of the source: *. The list is not random: actives were taken first. Their share in the collection is about 2%.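 Rule for the calls, unless noted: active = inhibition of at least 30% at 20 µM; inactive = the rest.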

Results for CN(C=O)c1cc([N+](=O)[O-])ccc1OCc1ccccc1 ?
LMPTP inh: 0; Scp-1 inhibitor: 0; STEP inh: -2; Rpn11 block: -6; DNMT1 inh: 4

Results for CCOC(=O)/C(C#N)=N\Nc1cc(Cl)ccc1OC ?
LMPTP inh: 0; Scp-1 inhibitor: -11; STEP inh: -1; Rpn11 block: 10; DNMT1 inh: -1

Results for COc1ccc(/C=N/Nc2ncc(Br)cn2)c(OC)c1 ?
LMPTP inh: 11; Scp-1 inhibitor: 57*; STEP inh: 15; DNMT1 inh: 20; Scp1 confirm: 38*; MG interference: 3; Scp-1 Tm shift: -17

Results for CCOC(=O)COc1ccccc1/C=C1\NC(=O)NC1=O ?
LMPTP inh: 0; Scp-1 inhibitor: -3; STEP inh: -2; Rpn11 block: -5; DNMT1 inh: 2

Results for Cc1noc(C)c1S(=O)(=O)N(C)C[C@H]1Oc2ccc(NS(=O)(=O)c3cn(C)cn3)cc2C(=O)N([C@H](C)CO)C[C@@H]1C ?
LMPTP inh: 0; Scp-1 inhibitor: 53*; STEP inh: -3; Rpn11 block: 1; DNMT1 inh: 0; Scp1 confirm: 9; MG interference: -11

What do the screens show for `O=c1c2ccccc2nnn1Cc1ccccc1Cl`?
LMPTP inh: 0; Scp-1 inhibitor: -2; STEP inh: 2; Rpn11 block: -9; DNMT1 inh: 0

Results for CCC(C)c1ccccc1NC(=O)c1[nH]c(C)c(C(C)=O)c1C (stereo unspecified) ?
LMPTP inh: 0; Scp-1 inhibitor: 54*; STEP inh: -1; Rpn11 block: 0; DNMT1 inh: 1; Scp1 confirm: -5; MG interference: -8

How did CCOCc1cnc(C)nc1NCC(=O)c1c(C)n(C)c2ccc(OC)cc12 do in these assays?
LMPTP inh: 0; Scp-1 inhibitor: 51*; STEP inh: -4; Rpn11 block: 0; DNMT1 inh: 1; Scp1 confirm: 1; MG interference: -6

What do the screens show for `N#C/C(=C\c1ccc(/C=C(/C#N)c2nn(CCO)c(N)c2C#N)cc1)c1nn(CCO)c(N)c1C#N`?
LMPTP inh: 6; Scp-1 inhibitor: 68*; STEP inh: 14; Rpn11 block: 7; DNMT1 inh: 4; Scp1 confirm: 3; MG interference: -13

How did COc1cc2cnc(-c3ccccc3)c(-c3ccc([N+](=O)[O-])cc3)c2cc1OC do in these assays?
LMPTP inh: 1; Scp-1 inhibitor: 12; STEP inh: -1; Rpn11 block: 1; DNMT1 inh: -2

How did CC(Sc1nnc(C(C)Oc2ccc(F)cc2)o1)C(=O)NCc1ccc2c(c1)OCO2 (stereo unspecified) do in these assays?
LMPTP inh: 0; STEP inh: 0; Rpn11 block: 3; DNMT1 inh: 0

What do the screens show for `CC1CCCC(C)N1C(=O)COC(=O)/C=C/c1ccc(Br)o1` (stereo unspecified)?
LMPTP inh: 5; Scp-1 inhibitor: 92*; STEP inh: 6; Rpn11 block: -16; DNMT1 inh: 25; Scp1 confirm: 58*; MG interference: -13; Scp-1 Tm shift: -6

How did Cc1ccccc1/C=N/n1c(-c2cc(-c3ccccc3)n[nH]2)n[nH]c1=S do in these assays?
LMPTP inh: 0; Scp-1 inhibitor: -13; STEP inh: 1; Rpn11 block: -6; DNMT1 inh: 0

What do the screens show for `COc1cc(NCCCn2ccc(NC(=O)OCc3ccccc3)nc2=O)cc(OC)c1OC`?
LMPTP inh: -1; Scp-1 inhibitor: -11; STEP inh: -1; Rpn11 block: 0; DNMT1 inh: -23; Scp1 confirm: -7; MG interference: -8

Results for O=S1(=O)C[C@H](N2CCCC2)[C@@H](COCc2ccccc2)N1 ?
LMPTP inh: -2; STEP inh: -3; Rpn11 block: 0; DNMT1 inh: 8

Results for CCc1nnc(NC(=O)CSc2ccc(-c3ccco3)nn2)s1 ?
LMPTP inh: -2; Scp-1 inhibitor: -5; STEP inh: -5; Rpn11 block: -2; DNMT1 inh: 4

Results for CC1=CC(C)C2COC(c3ccc[n+](C)c3)C1C2C (stereo unspecified) ?
LMPTP inh: -1; Scp-1 inhibitor: 95*; STEP inh: 0; Rpn11 block: -3; DNMT1 inh: 2; Scp1 confirm: -3; MG interference: -10

Results for Cc1ccc(/C=N/NC(=O)c2cccc(S(=O)(=O)Nc3ccccc3Cl)c2)o1 ?
LMPTP inh: 0; Scp-1 inhibitor: -14; STEP inh: 4; Rpn11 block: 2; DNMT1 inh: 0

Results for CCO/C(C)=N/Oc1cnc2ccccc2c1 ?
LMPTP inh: -2; STEP inh: 0; Rpn11 block: -2; DNMT1 inh: 3

What do the screens show for `O=C(COC(=O)/C=C/c1ccc(C(F)(F)F)cc1)NCc1ccco1`?
LMPTP inh: 0; Scp-1 inhibitor: 1; STEP inh: 3; Rpn11 block: -5; DNMT1 inh: -1

What do the screens show for `CC[N+]1=CN(c2ccccc2)C(C)=CC1(C)C`?
LMPTP inh: -3; Scp-1 inhibitor: 78*; STEP inh: -3; Rpn11 block: 3; DNMT1 inh: -4; Scp1 confirm: 86*; MG interference: -12; Scp-1 Tm shift: -24

What do the screens show for `Cc1ccc(NC(=O)Nc2ccc3c(c2)N(C)C(=O)CS3)nc1`?
LMPTP inh: 0; Scp-1 inhibitor: -4; STEP inh: -2; Rpn11 block: 18; DNMT1 inh: -2

Results for Cc1cc(-c2n[nH]c(=S)n2/N=C/c2ccc(Br)s2)n[nH]1 ?
LMPTP inh: 0; Scp-1 inhibitor: 4; STEP inh: 1; Rpn11 block: -1; DNMT1 inh: 4

How did CC(C)(C)C(=O)O/N=C(\N)COc1cccc(Cl)c1 do in these assays?
LMPTP inh: 0; Scp-1 inhibitor: 79*; STEP inh: -1; Rpn11 block: 2; DNMT1 inh: 2; Scp1 confirm: -8; MG interference: -8

Compound activity deposited in PubChem by Sanford-Burnham Center for Chemical Genomics.
